LYPLA1 inh – LYPLA1 (human) inhibition in PME1 counter-screen; recombinant LYPLA1, FP-Rh probe fluorescence polarization; inhibition, % at 5.9 µM; 0.16% of 320,000 active;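 active = inhibition above the mean of all tested compounds plus 3 SD, set per campaign, cut at about 14% in these data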;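 note: inhibitors block serine hydrolase probe labeling of LYPLA1 so polarization falls; 0% = enzyme with DMSO and 100% = wells lacking LYPLA1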
PME-1 inh – blocks human protein phosphatase methylesterase 1; Q9Y570; recombinant PME-1, FP-Rh probe fluorescence polarization; inhibition, % at 5.9 µM; 0.53% of 320,000 active;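 active = inhibition above the campaign mean of all compounds plus 3 SD, cut at about 26% in these data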;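 note: competitive labeling of PME-1 active site by serine hydrolase directed probe; 0% = PME-1 with DMSO and 100% = wells lacking PME-1 enzyme; inhibitors block probe labeling so polarization falls and inhibition rises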
Fam108B inh – blocks mouse Fam108B hydrolase in RBBP9 counter-screen; recombinant Fam108B, FP-Rh probe fluorescence polarization; 0.33% of 300,000 active; inhibition, % at 9.51 µM; AID 1947;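 active = inhibition above the screen mean inhibition plus 3 SD, computed separately per campaign, cut at about 18% in these data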;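 note: inhibitors lower polarization as less probe binds the enzyme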
RBBP9 inhibitor – inhibitors of human serine hydrolase RBBP9. recombinant RBBP9, FP-Rh probe fluorescence polarization. O75884. 0.2% of 220,000 active. inhibition, % at 7.94 µM. AID 1515;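 active = inhibition above the campaign mean of all tested compounds plus 3 SD, cut at about 14% in these data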;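 note: plate controls were DMSO wells with RBBP9 for no effect and wells lacking RBBP9 protein for full effect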
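Test system – recombinant human RBBP9 · Input – RBBP9 2.5 µM in dispensing solution, pre-mixing · Medium – Tris buffer pH 8.0, NaCl, Pluronic · Schedule – preincubation 30 min plus labeling 45 min at 25 °C · Measured by – fluorescence polarization · Measure – % inhibition · Controls – DMSO and no-protein wells · Replicates – one well per compound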
LYPLA2 counter – blocks human lysophospholipase 2, a PME1 counter-screen | recombinant LYPLA2, FP-Rh probe fluorescence polarization | inhibition, % at 5.9 µM | 0.38% of 320,000 active;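 active = inhibition above the screen-wide mean plus 3 SD, limit set per campaign, cut at about 26% in these data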;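 note: 0% = LYPLA2 with DMSO and 100% = wells lacking LYPLA2 enzyme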
PAD4 inh – PAD4 (human) enzyme inhibition; recombinant PAD4, RCA probe fluorescence polarization; AID 485272; 0.41% of 330,000 active; inhibition, % at 6.36 µM;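 active = percent inhibition above a cutoff equal to the mean of all tested compounds plus 3 SD, cut at about 15% in these data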;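 note: 0% = PAD4 with RCA probe and DMSO and 100% = probe without PAD4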
Target sequence (Q9UM07 whole entry, looked up): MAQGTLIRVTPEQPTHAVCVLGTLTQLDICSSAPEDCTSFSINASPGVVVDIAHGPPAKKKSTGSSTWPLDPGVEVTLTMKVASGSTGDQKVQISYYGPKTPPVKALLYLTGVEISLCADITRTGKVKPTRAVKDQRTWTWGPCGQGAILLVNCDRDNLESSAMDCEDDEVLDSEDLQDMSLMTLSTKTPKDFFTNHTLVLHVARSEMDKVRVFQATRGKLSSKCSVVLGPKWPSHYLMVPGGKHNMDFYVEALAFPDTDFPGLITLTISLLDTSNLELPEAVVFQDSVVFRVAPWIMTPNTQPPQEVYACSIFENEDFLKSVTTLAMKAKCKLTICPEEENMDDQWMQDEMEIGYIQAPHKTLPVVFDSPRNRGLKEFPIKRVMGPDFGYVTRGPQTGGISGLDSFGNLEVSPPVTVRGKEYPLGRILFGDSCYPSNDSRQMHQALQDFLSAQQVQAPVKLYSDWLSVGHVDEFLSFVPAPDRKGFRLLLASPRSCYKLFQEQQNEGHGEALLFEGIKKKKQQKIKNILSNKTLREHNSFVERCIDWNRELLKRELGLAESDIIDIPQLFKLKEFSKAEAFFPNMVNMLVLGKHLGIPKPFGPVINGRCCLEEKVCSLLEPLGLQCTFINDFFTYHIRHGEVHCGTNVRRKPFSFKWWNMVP
* hit, by the source's call; / = not tested or not shown. An excerpt weighted towards active compounds, which were near 1.3% of everything screened.

SMILES | LYPLA1 inh | PME-1 inh | Fam108B inh | RBBP9 inhibitor | LYPLA2 counter | PAD4 inh
CC(C)c1ccc2[nH]c(O)c(N=NC(=O)c3cccc(S(=O)(=O)N4CCCCC4)c3)c2c1 | -2 | 53* | 8 | 5 | 1 | -8
Cc1cc(C)c2c(N)c(-c3nc4ccccc4[nH]3)sc2n1 | -2 | 29* | 8 | -2 | -5 | 2
Cc1ccc2cc(C#N)c(SCc3nnc(-c4ccccc4[N+](=O)[O-])o3)nc2c1 | -5 | 35* | 4 | -2 | -8 | 2
CC(C)[C@@H](C(=O)N[C@@H](Cc1ccccc1)C(=O)O)N1C(=O)N2CCc3c([nH]c4ccccc34)[C@@]2(C)C1=O | 1 | 2 | -4 | / | 8 | 4
COCC(C)n1c(SCC(=O)Nc2c(C)n(C)n(-c3ccccc3)c2=O)nc2ccccc2c1=O (stereo not drawn) | / | / | / | / | / | -1
CC(=O)Oc1ccc(C(=O)Cc2ccc3ccccc3n2)c(O)c1C | -1 | -2 | 3 | -9 | 4 | -5
Cc1cc(=O)n(-c2ccc(C(=O)O)cc2)[nH]1 | -5 | -3 | 5 | 2 | -5 | 2
CCN(CC)S(=O)(=O)c1cc(NC(=O)C(C)N2CCN(c3ccccn3)CC2)ccc1C (stereo not drawn) | 1 | 29* | 3 | 1 | 1 | -1
Cn1c(=O)c(-c2cc(Br)ccc2N)nc2ccccc21 | -2 | -3 | -4 | -19 | -2 | -45
CCCCNC(=O)C1CC(c2cccc([N+](=O)[O-])c2)=NO1 (stereo not drawn) | 0 | 2 | -3 | 5 | -3 | 0
CCC(=O)Nc1nc(C)c(-c2csc(Nc3cccc(O)c3)n2)s1 | 4 | 30* | 16 | / | 12 | -2
CCCCc1ccc(-c2csc(/C(C#N)=C\c3ccc(C)o3)n2)cc1 | -5 | -10 | -6 | -7 | -5 | -3
O=c1cc(-c2c(F)c(F)c(F)c(F)c2F)oc2c(F)c(F)c(F)c(F)c12 | -31 | -59 | -20 | 6 | -56 | 46*
CN(Cc1nc2ccccc2c(=O)[nH]1)C(=O)c1ccc(S(=O)(=O)N2CCCC2)cc1 | -1 | 8 | / | / | 0 | -2
CCN(CC)c1ccc2cc(C(N)=O)c(=N)oc2c1 | 3 | 0 | 1 | -7 | 8 | -3
Cc1ccccc1/C=N/Nc1ccnc2cc(Cl)ccc12 | -3 | 11 | 4 | -7 | -5 | -8
Nc1ccc2c(c1)C(=O)c1ccccc1C2=O | 1 | 5 | 3 | / | 3 | -6
Nc1c(C(=O)O)ccc2c1C(=O)c1ccccc1C2=O | 3 | 6 | -1 | -4 | 4 | -12
COc1ccc(C=NNc2ccc(S(=O)(=O)Nc3ccccc3C(=O)O)cc2[N+](=O)[O-])c(OC)c1 | / | / | / | / | / | 3
COCCN=c1scc(-c2ccco2)n1/N=C/c1ccc(O)c(O)c1O | -6 | 2 | -2 | 24* | -4 | -2
COc1ccc(O)c(/C=N/Nc2nc(C)cc(-c3ccccc3)n2)c1 | -14 | 36* | 6 | / | -22 | 2
COC(=O)N1C(=O)[C@](c2ccccc2)(C2CCCC2)N1C(=O)OC | 3 | 70* | -3 | / | -6 | -2
Cc1ccc(N/N=C(\C#N)C(N)=S)c(C)c1 | -3 | 93* | 5 | -4 | 4 | 1
c1ccc(-c2ccc(C3CCCN3)cc2)cc1 (stereo not drawn) | -2 | 33* | -1 | -5 | -8 | -1
COC(=O)C/C=C/[C@@H](C)[C@@H](/C=N/OC[C@@H](C)[C@H](OCc1ccccc1)C(C)C)NS(=O)(=O)c1ccc(C)cc1 | -5 | -12 | -3 | 5 | -10 | 0
SMILES | LYPLA1 inh | PME-1 inh | Fam108B inh | RBBP9 inhibitor | LYPLA2 counter | PAD4 inh
COc1ccc(OC)c(C2C(C#N)=C(N)Oc3c2c(C)nn3-c2cccc(Cl)c2)c1 (stereo not drawn) | -2 | 4 | 4 | -2 | 6 | 35*
O=C(Cc1ccccc1)NCC(=O)N/N=C/c1ccc(Cl)cc1 | -2 | -12 | -2 | -4 | 0 | -3
CC(C)S(=O)(=O)c1csc(NC(=O)Nc2cccc([N+](=O)[O-])c2)c1Cl | -10 | 28* | -14 | -19 | -7 | -2
N#Cc1ccc(S(=O)(=O)N2CCc3[nH]c4ccc(F)cc4c3C2)cc1 | -7 | 12 | -4 | -5 | 0 | 2
CC(=O)N1CCN(C(=O)c2cc(S(=O)(=O)N3CCCCC3)ccc2Cl)CC1 | 0 | -7 | -1 | / | -1 | 6
Cc1cc2nc3c(=O)n(CCc4ccccc4)c(=O)[nH]c3nc2cc1N | -3 | 54* | 9 | -3 | 2 | 1
CCC(=O)NC(c1ccc(C)cc1)c1cc([N+](=O)[O-])c2cccnc2c1O (stereo not drawn) | -6 | 9 | 2 | -2 | 2 | 25*
O=C(C1CCN(c2nnc(N3CCCC3=O)s2)CC1)N1CCN(Cc2ccc3c(c2)OCO3)CC1 | / | / | / | 1 | / | /
O=C(COC(=O)CCCN1C(=O)c2cccc3cccc(c23)C1=O)Nc1ccc(Cl)cc1 | 6 | 30* | 1 | 2 | 21 | 2
CN(CC(=O)N1CCN(c2ccc(F)cc2)CC1)S(=O)(=O)c1ccc2c(c1)c(=O)n(C)c(=O)n2C | 0 | -5 | 0 | -10 | 8 | -1
CCCCCCC(=O)N1CCC(c2nc3c(nnn3Cc3ccccc3Cl)c(=O)[nH]2)CC1 | 7 | 27* | -3 | -6 | 39* | -2
N#Cc1ccc2ccn(CC(=O)NC3CCCCC3)c2c1 | 1 | -5 | 1 | -8 | 3 | -1
O=C(CCC(F)(F)F)N1CCCC(N2CCN(c3cccc(Cl)c3)CC2)C1 (stereo not drawn) | -1 | -6 | -7 | / | 30* | -3
Cc1ccc(NC2=C(Cl)C(=O)c3ccccc3C2=O)cc1 | -1 | 21 | 10 | -10 | 10 | 2
O=C(CNc1ccccc1)N/N=C/c1c(O)ccc2ccccc12 | -8 | 38* | 6 | / | 8 | -1
Cc1nn(C)cc1CN(C)C(=O)c1nn2c(c1Cl)NC(c1cccs1)CC2C(F)(F)F (stereo not drawn) | -1 | -1 | 5 | -4 | 0 | -4
O=C(N/N=C/c1c[nH]c2ccccc12)c1cc(-c2ccc3ccccc3c2)n[nH]1 | -33 | 29* | 11 | -2 | -15 | 3
Nc1c(C(=O)Nc2ccc(Cl)c(C(=O)O)c2)sc2nc3c(cc12)CCCC3 | 2 | 9 | -2 | / | 0 | 1
O=C(N/N=C/c1c[nH]c2ccccc12)c1cc(-c2cccc3ccccc23)n[nH]1 | -11 | 28* | 3 | -9 | -9 | -4
CN(C)c1ccc(CNC(=O)CCS(=O)(=O)c2ccc3c(c2)n(C)c(=O)c(=O)n3C)cc1 | -3 | 1 | -1 | / | 2 | 2
COc1ccc2c3c(cccc13)NN=C2C | / | / | / | 15* | / | /
Cc1cccc(C)c1NC(=O)CN1C(=O)S/C(=C\c2cccn2-c2cccc(C(=O)O)c2)C1=O | 2 | -2 | -1 | -8 | 4 | -2
Cc1c(C(=O)N/N=C/c2ccc(O)c(Br)c2)sc(N)c1C#N | -1 | 29* | 7 | -6 | 4 | -10

Source: PubChem
